Each structure is given as a SMILES string. Active and inactive are the calls of the source. The calls are words filed in the database; no cut-off is given here.

For test [1], the species on record is Rattus norvegicus. Description: Half maximal decrease of dopa accumulation in striatal brain portion of reserpinized rats. The class given is functional. The procedure, abridged: (§1)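 Reserpinized rats; Dopa accumulation measured after the decarboxylase inhibitor NSD 1015 (100 mg/kg), Dopa determined spectrophotometrically. Compounds in saline, given subcutaneously at four to six dose levels. A dose-response curve was built per compound and brain area (limbic, striatal). ED50 is the dose giving half-maximal decrease of Dopa, estimated graphically. SEM was below 15% of the mean at each point.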

The species entered for test [2] is Rattus norvegicus. Nature of the test: Half maximal decrease of dopa accumulation in limbic portion of reserpinized rats. Format: functional. To be noted: Limbic system. The procedure, abridged:
as §1

For test [3], the species on record is Rattus norvegicus. Nature of the test: Reduction in accumulated dopa is indicated with Motor activity value. The class given is functional. The procedure, abridged:
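Rats given reserpine (10 mg/kg ip) 6 h and α-methyl-p-tyrosine methyl ester (250 mg/kg ip) 1 h before testing. Compounds were then given sc in the neck, n = 4, at 1 or 10 mg/kg in saline; controls received saline. Photocell motility meters, one rat per cage, recorded activity for 60 min immediately after dosing, with gross behavior observed.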

The species entered for test [4] is Rattus norvegicus. Description: Half maximal decrease of dopa accumulation in striatal brain portion of reserpinized rats; I =Inactive. The class given is functional, organism-based. The procedure, abridged:
as §1

The species named for test [5] is Rattus norvegicus. Description: Half maximal decrease of dopa accumulation in limbic portion of reserpinized rats; I =Inactive. Format: functional, organism-based. To be noted: Limbic system. The procedure, abridged: as §1

As for `Br.CCCN(CCC)[C@H]1CCc2c(O)cccc2[C@H]1C`, the ED50 (usually the midpoint of the dose-response relation) in the test listed under Rattus norvegicus [1] was determined as 0.8 µmol/kg; in the test filed under Rattus norvegicus [2] it was 0.67 µmol/kg. This compound had a Motor activity in the test filed under Rattus norvegicus [3] of 52 Counts hr-1.
For `CCCN(CCC)[C@H]1CCc2c(O)cccc2C1(C)C`, the ED50 entry in the test listed under Rattus norvegicus [4] and in the test listed under Rattus norvegicus [5] was “inactive” in each case. The Motor activity result in the test filed under Rattus norvegicus [3] was “inactive”.
For `Br.CCCN(CCC)[C@H]1CCc2c(O)cccc2[C@@H]1C`, the ED50 in the test listed under Rattus norvegicus [1] was found to be 0.725 µmol/kg; in the test filed under Rattus norvegicus [2], 0.66 µmol/kg. The Motor activity in the test listed under Rattus norvegicus [3] was found to be 406 Counts hr-1.

The record behind these values is ChEMBL document CHEMBL1122695, “C1-Methylated 5-hydroxy-2-(dipropylamino)tetralins: central dopamine-receptor stimulating activity” (1984).
